{
  "source": "ChEMBL document CHEMBL4715860",
  "about": "(J Med Chem, 2020)",
  "key": {"[1]": {"test": "Metabolic stability in CD1 mouse hepatocytes assessed as parent compound remaining at 5 uM incubated for 3 hrs by LC-MS analysis", "format": "ADME, cell-based, Hepatocyte", "conditions": "read-out: Stabilty", "outline": "(§1)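 Cryopreserved primary hepatocytes in suspension (CD-1 mouse, Sprague-Dawley rat, Beagle dog, human). Compound diluted from 10 mM DMSO stock to 5 μM final. Sampled at 0, 15, 60, 90 and 180 min, protein precipitated with ACN plus internal standard, supernatant analysed by LC−MS. Run in duplicate. 7-ethoxycoumarin as positive control. Hepatocyte-free medium incubations as negative control.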"}, "[2]": {"test": "Metabolic stability in human hepatocytes assessed as parent compound remaining at 5 uM incubated for 3 hrs by LC-MS analysis", "format": "ADME, cell-based, Hepatocyte", "conditions": "read-out: Stabilty", "outline": "as §1"}, "[3]": {"system": "Mus musculus", "test": "Protection against Tsc1-GFAP knockout induced mortality in Balb/c mouse assessed as increase in survival rate at 100 mg/kg, po administered as single dose", "format": "functional, organism-based"}, "[4]": {"test": "Metabolic stability in Beagle dog hepatocytes assessed as parent compound remaining at 5 uM incubated for 3 hrs by LC-MS analysis", "format": "ADME, cell-based, Canis lupus familiaris, Hepatocyte", "conditions": "read-out: Stabilty", "outline": "as §1"}, "[5]": {"test": "Toxicity in Tsc1-GFAP knockout Balb/c mouse assessed as survival rate administered orally once a day measured post last dose", "conditions": "in vivo, po, dose 50-100 mg/kg", "outline": "(§2)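 Tsc1GFAPCKO mice (Tsc1 conditionally inactivated mainly in glia). Oral dosing from P21 at 10, 25, 50 mg/kg qd or 50 mg/kg bid, n = 7–10 per group. Controls were vehicle and a comparator at 10 mg/kg. Body weight tracked. Survival followed from P21 to death or censoring at P90, compared by log-rank test.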"}, "[6]": {"system": "Mus musculus", "test": "Protection against Tsc1-GFAP knockout induced mortality in Balb/c mouse assessed as increase in survival rate administered orally twice a day measured post last dose", "format": "functional, organism-based", "outline": "as §2"}, "[7]": {"test": "Metabolic stability in Sprague-Dawley rat hepatocytes assessed as parent compound remaining at 5 uM incubated for 3 hrs by LC-MS analysis", "format": "ADME, cell-based, Hepatocyte", "conditions": "read-out: Stabilty", "outline": "as §1"}, "[8]": {"test": "Toxicity in po dosed Balb/c nude mouse administered once daily for 14 days measured for 7 days starting from post last dose", "format": "organism-based", "conditions": "in vivo, time 21 day", "outline": "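Nontumor-bearing female BALB/c nude mice dosed p.o. once daily for 14 days at 100, 150 or 200 mg/kg (n = 3 each), with vehicle of 20% Captisol in water (n = 1). Body weight change followed, with animals evaluated for 7 days after dosing to set the maximum tolerated dose.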"}, "[9]": {"test": "Toxicity in Tsc1-GFAP knockout Balb/c mouse assessed as change in body weight at 50 to 100 mg/kg, po", "format": "organism-based", "conditions": "in vivo, dose 50-100 mg/kg"}, "[10]": {"test": "Tmax in C57BL/6J mouse brain at 10 mg/kg, po administered as single dose by mass spectrometry based UHPLC analysis", "format": "ADME, organism-based", "outline": "(§3)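 Female C57BL/6J mice dosed orally at 10 mg/kg in 20% Captisol, either once or once daily for 4 days with sampling after the last dose on day 4. Plasma and brain concentrations followed over time. Tmax taken from at least 3 time points.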"}, "[11]": {"test": "AUC (0 to 8 hrs) in C57BL/6J mouse plasma at 10 mg/kg, po administered once a day for 4 consecutive days by mass spectrometry based UHPLC analysis", "format": "ADME, organism-based", "parameters": "route oral, time 4 day, dose 10 mg/kg", "outline": "(§4)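 Female C57BL/6J mice given 10 mg/kg p.o. in 20% Captisol once daily for 4 consecutive days. Plasma and brain sampled after the final dose on day 4, n = 3 per time point.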"}, "[12]": {"system": "Mus musculus", "test": "In vivo inhibition of mTORC1 signalling in C57BL/6J mouse assessed as reduction in RPS6 phosphorylation at S235/236 residue in cortex at 10 mg/kg, po incubated for 30 mins by Western blot analysis", "format": "functional, organism-based"}, "[13]": {"test": "Clearance in C57BL/6J mouse plasma at 10 mg/kg, po administered as single dose by mass spectrometry based UHPLC analysis", "format": "ADME, organism-based", "outline": "(§5)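 Female C57BL/6J mice, one oral dose of 10 mg/kg in 20% Captisol; plasma and brain levels over time, n = 3 per time point (mean).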"}, "[14]": {"test": "Cmax in C57BL/6J mouse plasma at 10 mg/kg, po administered as single dose by mass spectrometry based UHPLC analysis", "format": "ADME, organism-based", "parameters": "route oral, dose 10 mg/kg", "outline": "as §5"}, "[15]": {"test": "Toxicity in Tsc1-GFAP knockout Balb/c mouse assessed as change in body weight at 10 mg/kg, po", "format": "organism-based", "conditions": "in vivo", "outline": "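Tsc1GFAPCKO mice dosed orally from P21 at 10, 25, 50 mg/kg or 50 mg/kg bid. Body weight tracked during the survival study; mean ± SEM.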"}, "[16]": {"test": "Clearance in C57BL/6J mouse plasma at 10 mg/kg, po administered once a day for 4 consecutive days by mass spectrometry based UHPLC analysis", "format": "ADME, organism-based", "conditions": "time 4 day", "outline": "as §4"}, "[17]": {"test": "AUC (0 to 8 hrs) in C57BL/6J mouse brain at 10 mg/kg, po administered once a day for 4 consecutive days by mass spectrometry based UHPLC analysis", "format": "ADME, organism-based", "parameters": "route oral, time 4 day, dose 10 mg/kg", "outline": "as §4"}, "[18]": {"test": "AUC (0 to 8 hrs) in C57BL/6J mouse brain at 10 mg/kg, po administered as single dose by mass spectrometry based UHPLC analysis", "format": "ADME, organism-based", "parameters": "time < 8 hr, route oral, dose 10 mg/kg", "outline": "as §5"}, "[19]": {"test": "Elimination half life in C57BL/6J mouse plasma at 10 mg/kg, po administered once a day for 4 consecutive days by mass spectrometry based UHPLC analysis", "format": "ADME, organism-based", "conditions": "time 4 day, read-out: beta t1/2 (converted)", "outline": "as §4"}, "[20]": {"test": "Cmax in C57BL/6J mouse brain at 10 mg/kg, po administered once a day for 4 consecutive days by mass spectrometry based UHPLC analysis", "format": "ADME, organism-based", "parameters": "route oral, dose 10 mg/kg, time 4 day", "outline": "as §4"}, "[21]": {"system": "Mus musculus", "test": "In vivo inhibition of PI3Kalpha C57BL/6J mouse assessed as increase in plasma insulin concentration at 10 mg/kg, po measured after 8 hrs by ELISA", "format": "functional, organism-based"}, "[22]": {"test": "Cmax in C57BL/6J mouse brain at 10 mg/kg, po administered as single dose by mass spectrometry based UHPLC analysis", "format": "ADME, organism-based", "parameters": "route oral, dose 10 mg/kg", "outline": "as §5"}, "[23]": {"test": "AUC (0 to 8 hrs) in C57BL/6J mouse plasma at 10 mg/kg, po administered as single dose by mass spectrometry based UHPLC analysis", "format": "ADME, organism-based", "parameters": "time < 8 hr, route oral, dose 10 mg/kg", "outline": "as §5"}, "[24]": {"test": "Elimination half life in C57BL/6J mouse plasma at 10 mg/kg, po administered as single dose by mass spectrometry based UHPLC analysis", "format": "ADME, organism-based", "conditions": "read-out: beta t1/2 (converted)", "outline": "as §5"}, "[25]": {"system": "Mus musculus", "test": "In vivo inhibition of PI3Kalpha in C57BL/6J mouse assessed as increase in plasma glucose concentration at 10 mg/kg, po measured after 8 hrs by glucoseoxidase-peroxide coupled colorimetric assay", "format": "functional, organism-based"}, "[26]": {"test": "Tmax in C57BL/6J mouse plasma at 10 mg/kg, po administered once a day for 4 consecutive days by mass spectrometry based UHPLC analysis", "format": "ADME, organism-based", "conditions": "time 4 day", "outline": "as §3"}, "[27]": {"test": "Cmax in C57BL/6J mouse plasma at 10 mg/kg, po administered once a day for 4 consecutive days by mass spectrometry based UHPLC analysis", "format": "ADME, organism-based", "parameters": "route oral, dose 10 mg/kg, time 4 day", "outline": "as §4"}, "[28]": {"test": "Tmax in C57BL/6J mouse brain at 10 mg/kg, po administered once a day for 4 consecutive days by mass spectrometry based UHPLC analysis", "format": "ADME, organism-based", "conditions": "time 4 day", "outline": "as §3"}, "[29]": {"test": "Elimination half life in C57BL/6J mouse brain at 10 mg/kg, po administered once a day for 4 consecutive days by mass spectrometry based UHPLC analysis", "format": "ADME, organism-based", "conditions": "time 4 day, read-out: beta t1/2 (converted)", "outline": "as §4"}, "[30]": {"test": "Tmax in C57BL/6J mouse plasma at 10 mg/kg, po administered as single dose by mass spectrometry based UHPLC analysis", "format": "ADME, organism-based", "outline": "as §3"}, "[31]": {"system": "Mus musculus", "test": "Protection against Tsc1-GFAP knockout induced mortality in Balb/c mouse assessed as increase in survival rate at 10 mg/kg, po administered as single dose", "format": "functional, organism-based"}},
  "note": "Activity calls are given as the source filed them. The calls are words filed in the database; no cut-off is given here.",
  "data": [
    {"smiles": "Nc1cc(C(F)F)c(-c2nc(N3C4CCC3COC4)nc(N3C4CCC3COC4)n2)cn1", "values": [
      {"measurement": "remaining at 3 h, 5 µM", "setting": "[1]", "value": "> 59.9", "unit": "%"},
      {"measurement": "remaining at 3 h, 5 µM", "setting": "[2]", "value": 27.8, "unit": "%"},
      {"measurement": "Activity", "setting": "[3]", "value": "Active"},
      {"measurement": "remaining at 3 h, 5 µM", "setting": "[4]", "value": "> 59.9", "unit": "%"},
      {"measurement": "Activity", "setting": "[5]", "value": "Dose-dependent effect"},
      {"measurement": "Activity", "setting": "[6]", "value": "Dose-dependent effect"},
      {"measurement": "remaining at 3 h, 5 µM", "setting": "[7]", "value": "> 59.9", "unit": "%"},
      {"measurement": "MTD at 504 h", "setting": "[8]", "value": 150, "unit": "mg/kg"},
      {"measurement": "Activity", "setting": "[9]", "value": "Non-Toxic"}
    ]},
    {"smiles": "CO[C@H]1C[C@@H]2CC[C@@H](C)[C@@](O)(O2)C(=O)C(=O)N2CCCC[C@H]2C(=O)O[C@H]([C@H](C)C[C@@H]2CC[C@@H](OCCO)[C@H](OC)C2)CC(=O)[C@H](C)/C=C(\\C)[C@@H](O)[C@@H](OC)C(=O)[C@H](C)C[C@H](C)/C=C/C=C/C=C/1C", "note": "[EVEROLIMUS]", "values": [
      {"measurement": "Tmax", "setting": "[10]", "value": 24, "unit": "h"},
      {"measurement": "AUC at 96 h", "setting": "[11]", "value": 42300, "unit": "ng·h/mL"},
      {"measurement": "inhibition", "setting": "[12]", "value": "inactive"},
      {"measurement": "CL/F", "setting": "[13]", "value": 4.6, "unit": "mL/min/kg"},
      {"measurement": "Cmax", "setting": "[14]", "value": 3460, "unit": "ng/mL"},
      {"measurement": "Activity", "setting": "[15]", "value": "Non-Toxic"},
      {"measurement": "CL/F", "setting": "[16]", "value": 3.75, "unit": "mL/min/kg"},
      {"measurement": "AUC at 96 h", "setting": "[17]", "value": 640, "unit": "ng·h/mL"},
      {"measurement": "AUC(0-t) at 8 h", "setting": "[18]", "value": 804, "unit": "ng·h/mL"},
      {"measurement": "half-life", "setting": "[19]", "value": 5.7, "unit": "h"},
      {"measurement": "Cmax", "setting": "[20]", "value": 43, "unit": "ng/mL"},
      {"measurement": "inhibition", "setting": "[21]", "value": "inactive"},
      {"measurement": "Cmax", "setting": "[22]", "value": 57, "unit": "ng/mL"},
      {"measurement": "AUC(0-t) at 8 h", "setting": "[23]", "value": 33600, "unit": "ng·h/mL"},
      {"measurement": "half-life", "setting": "[24]", "value": 6.5, "unit": "h"},
      {"measurement": "inhibition", "setting": "[25]", "value": "inactive"},
      {"measurement": "Tmax", "setting": "[26]", "value": 2, "unit": "h"},
      {"measurement": "Cmax", "setting": "[27]", "value": 3940, "unit": "ng/mL"},
      {"measurement": "Tmax", "setting": "[28]", "value": 4, "unit": "h"},
      {"measurement": "half-life", "setting": "[29]", "value": 15.8, "unit": "h"},
      {"measurement": "Tmax", "setting": "[30]", "value": 0.5, "unit": "h"},
      {"measurement": "Activity", "setting": "[31]", "value": "Active"}
    ]}
  ]
}
